This note sets out measurements from article PMC4486249 (Journal of medicinal chemistry, 2010).

pIC50: −log10 of the molar value. “Also recorded” adds a separate entry of the source. Where a SMILES comes first, the peptide text is derived from it. Bounds are passed on as bounds.

Series [1] relates to HIV-1HXB2 in MT-4 Luc cells. As to the kind of experiment: MT-4 Luc assay, protection from HIV-1-induced cell death. It counts as cell-based. The settings on record: for IC50 of inhibition of HIV-1 replication in cells: MT-4 Luc cell system, in words; for inhibitory effect against HIV-1 replication: MT-4 Luc cells infected with HIV-1, luciferase signal, various concentrations (Figure 4).

The next series has as its target RT-associated RNase H (Human immunodeficiency virus type 1 group M subtype B, UniProt P04585). As to the kind of experiment: RT-associated RNase H activity assay. The class given is biochemical, HIV-1.
In series [2] the test system is X4-tropic HIV-1HXB2 on MT-4 cells. As to the kind of experiment: HIV-1 replication kinetics in MT-4 cells. The class given is cell-based. The settings on record: 0.5 μM peptide, replication kinetics (Figure 5B). In short, it runs like this: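 MT-4 cells (1×10^5) were exposed to HIV-1HXB2-containing culture supernatant (ca. 0.2-50 ng p24) for 30 min at room temperature, then washed and cultured with or without 0.5 μM test peptide. Supernatants were collected at several time points, with cells passaged if necessary. Replication was read out as p24 antigen levels measured by ELISA.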

The test system of a further series is MT-4 Luc cells. As to conditions: MT-4 Luc system (Figure 4).

What is called pIC50 is −log10 of the IC50, conventionally taken in molar units. Low readings indicate a large IC50, high ones a small IC50.

In the case of `CC(=O)N[C@@H](CC(C)C)C(=O)N[C@@H](CCC(N)=O)C(=O)N[C@@H](CCC(N)=O)C(=O)N[C@@H](CC(C)C)C(=O)N[C@@H](CC(C)C)C(=O)N[C@@H](Cc1ccccc1)C(=O)N[C@@H](CCCNC(=N)N)C(=O)N[C@@H](CCCNC(=N)N)C(=O)N[C@@H](CCCNC(=N)N)C(=O)N[C@@H](CCCNC(=N)N)C(=O)N[C@@H](CCCNC(=N)N)C(=O)N[C@@H](CCCNC(=N)N)C(=O)N[C@@H](CCCNC(=N)N)C(=O)N[C@@H](CCCNC(=N)N)C(N)=O` [Vpr-1 R8] (Ac-LQQLLFRRRRRRRR-NH2), the antiviral effect entry in series [1] (MT-4 Luc cells, at a concentration of 20 μM) is “weak antiviral effect”.
Take `CC[C@H](C)[C@H](NC(C)=O)C(=O)N[C@@H](Cc1c[nH]cn1)C(=O)N[C@@H](Cc1ccccc1)C(=O)N[C@@H](CCCNC(=N)N)C(=O)N[C@H](C(=O)NCC(=O)N[C@@H](CCCNC(=N)N)C(=O)N[C@@H](CCCNC(=N)N)C(=O)N[C@@H](CCCNC(=N)N)C(=O)N[C@@H](CCCNC(=N)N)C(=O)N[C@@H](CCCNC(=N)N)C(=O)N[C@@H](CCCNC(=N)N)C(=O)N[C@@H](CCCNC(=N)N)C(=O)N[C@@H](CCCNC(=N)N)C(N)=O)[C@@H](C)CC` [Vpr-2 R8] (Ac-IHFRIGRRRRRRRR-NH2): the anti-HIV-1 activity entry in series [1] (MT-4 Luc cells, below concentrations of 20 μM) is recorded as “no significant anti-HIV-1 activity”.
`CC[C@H](C)[C@H](NC(=O)[C@H](CCCNC(=N)N)NC(=O)[C@H](Cc1ccccc1)NC(=O)[C@H](Cc1cnc[nH]1)NC(=O)[C@@H](NC(=O)[C@H](Cc1ccccc1)NC(=O)[C@H](CC(C)C)NC(=O)[C@H](CC(C)C)NC(=O)[C@H](CCC(N)=O)NC(=O)[C@H](CCC(N)=O)NC(=O)[C@H](CC(C)C)NC(C)=O)[C@@H](C)CC)C(=O)NCC(=O)N[C@@H](CCCNC(=N)N)C(=O)N[C@@H](CCCNC(=N)N)C(=O)N[C@@H](CCCNC(=N)N)C(=O)N[C@@H](CCCNC(=N)N)C(=O)N[C@@H](CCCNC(=N)N)C(=O)N[C@@H](CCCNC(=N)N)C(=O)N[C@@H](CCCNC(=N)N)C(=O)N[C@@H](CCCNC(=N)N)C(N)=O` [Vpr-3 R8]: the negative logarithm of the IC50 (pIC50) against RT-associated RNase H is less than 6.30. Also, in series [1], the “IC50 of inhibition of HIV-1 replication in cells” value was “submicromolar” and the “inhibitory effect against HIV-1 replication” value is listed as “significant inhibitory effects”. Further, in series [2], the “replication of HIV-1HXB2” value was “quite low; also recorded: extensively suppressed”. The “cytotoxicity, comparison” value in the series with MT-4 Luc cells is “less cytotoxic than Vpr-4 R8”.
For `CC[C@H](C)[C@H](NC(=O)[C@H](C)NC(=O)[C@H](CCC(=O)O)NC(C)=O)C(=O)N[C@H](C(=O)N[C@@H](CCCNC(=N)N)C(=O)N[C@H](C(=O)N[C@@H](CC(C)C)C(=O)N[C@@H](CCC(N)=O)C(=O)N[C@@H](CCC(N)=O)C(=O)N[C@@H](CC(C)C)C(=O)N[C@@H](CC(C)C)C(=O)N[C@@H](Cc1ccccc1)C(=O)N[C@H](C(=O)N[C@@H](Cc1c[nH]cn1)C(=O)N[C@@H](Cc1ccccc1)C(=O)N[C@@H](CCCNC(=N)N)C(=O)N[C@H](C(=O)NCC(=O)N[C@@H](CCCNC(=N)N)C(=O)N[C@@H](CCCNC(=N)N)C(=O)N[C@@H](CCCNC(=N)N)C(=O)N[C@@H](CCCNC(=N)N)C(=O)N[C@@H](CCCNC(=N)N)C(=O)N[C@@H](CCCNC(=N)N)C(=O)N[C@@H](CCCNC(=N)N)C(=O)N[C@@H](CCCNC(=N)N)C(N)=O)[C@@H](C)CC)[C@@H](C)CC)[C@@H](C)CC)[C@@H](C)CC` [Vpr-4 R8], the pIC50 against RT-associated RNase H is less than 6.30. In series [1], the “IC50 of inhibition of HIV-1 replication in cells” value was “submicromolar” and the “inhibitory effect against HIV-1 replication” value is on record as “significant inhibitory effects”.
